Assays:
Assay type in all cases: functional
Parameters in all cases: scale not given: the % may be the effect or the level left
[1] = system: HCT-15; assay: Growth inhibition of human HCT15 cells assessed tumor cell growth at 10^-5 M
Method in brief: (§1)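 NCI 60-human-tumor-cell-line panel screen. Each compound was tested at a single concentration of 10^-5 M, and percent growth of tumor cells was recorded for each cell line. Growth inhibition was expressed from these percent-growth values.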

[2] = system: UO-31; assay: Growth inhibition of human UO31 cells assessed tumor cell growth at 10^-5 M
Method in brief: (§2)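 Single-dose screen at 10^-5 M across the 60 human tumor cell line panel, run to NCI standards. The value is the percent growth of each cell line in the presence of compound. Compounds active at this dose moved on to five-concentration testing (10^-4 to 10^-8 M).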

[3] = system: M14; assay: Growth inhibition of human M14 cells assessed tumor cell growth at 10^-5 M; method in brief: as §1
[4] = system: T47D; assay: Growth inhibition of human T47D cells assessed tumor cell growth at 10^-5 M; method in brief: as §2
[5] = system: SK-MEL-5; assay: Growth inhibition of human SK-MEL-5 cells assessed tumor cell growth at 10^-5 M; method in brief: as §1
[6] = system: SF-539; assay: Growth inhibition of human SF539 cells assessed tumor cell growth at 10^-5 M; method in brief: as §1
[7] = system: MCF7; assay: Growth inhibition of human MCF7 cells assessed tumor cell growth at 10^-5 M; method in brief: as §1
[8] = system: OVCAR-8; assay: Growth inhibition of human OVCAR8 cells assessed tumor cell growth at 10^-5 M; method in brief: as §1
[9] = system: SNB-75; assay: Growth inhibition of human SNB75 cells assessed tumor cell growth at 10^-5 M; method in brief: as §2
[10] = system: SW-620; assay: Growth inhibition of human SW620 cells assessed tumor cell growth at 10^-5 M; method in brief: as §2
[11] = system: A498; assay: Growth inhibition of human A498 cells assessed tumor cell growth at 10^-5 M; method in brief: as §1
[12] = system: LOX IMVI; assay: Growth inhibition of human LOXIMVI cells assessed tumor cell growth at 10^-5 M; method in brief: as §1
[13] = system: 786-0; assay: Growth inhibition of human 786-0 cells assessed tumor cell growth at 10^-5 M; method in brief: as §1
[14] = system: MDA-MB-231; assay: Growth inhibition of human MDA-MB-231 cells assessed tumor cell growth at 10^-5 M; method in brief: as §1
[15] = system: K562; assay: Growth inhibition of human K562 cells assessed tumor cell growth at 10^-5 M; method in brief: as §1
[16] = system: NCI-H322M; assay: Growth inhibition of human NCI-H322M cells assessed tumor cell growth at 10^-5 M; method in brief: as §1
[17] = system: ACHN; assay: Growth inhibition of human ACHN cells assessed tumor cell growth at 10^-5 M; method in brief: as §1
[18] = system: CAKI-1; assay: Growth inhibition of human Caki1 cells assessed tumor cell growth at 10^-5 M; method in brief: as §1
[19] = system: TK-10; assay: Growth inhibition of human TK10 cells assessed tumor cell growth at 10^-5 M; method in brief: as §2
[20] = system: HCT-116; assay: Growth inhibition of human HCT116 cells assessed tumor cell growth at 10^-5 M; method in brief: as §1
[21] = system: KM12; assay: Growth inhibition of human KM12 cells assessed tumor cell growth at 10^-5 M; method in brief: as §1
[22] = system: OVCAR-3; assay: Growth inhibition of human OVCAR3 cells assessed tumor cell growth at 10^-5 M; method in brief: as §1
[23] = Growth inhibition of human Hs 578T cells assessed tumor cell growth at 10^-5 M; method in brief: as §1
[24] = system: CCRF-CEM; assay: Growth inhibition of human CCRF-CEM cells assessed tumor cell growth at 10^-5 M; method in brief: as §1
[25] = system: MDA-MB-435; assay: Growth inhibition of human MDA-MB-435 cells assessed tumor cell growth at 10^-5 M; method in brief: as §1
[26] = system: PC-3; assay: Growth inhibition of human PC3 cells assessed tumor cell growth at 10^-5 M; method in brief: as §1
[27] = system: SF-295; assay: Growth inhibition of human SF295 cells assessed tumor cell growth at 10^-5 M; method in brief: as §1
[28] = system: Malme-3M; assay: Growth inhibition of human MALME-3M cells assessed tumor cell growth at 10^-5 M; method in brief: as §1
[29] = system: UACC-257; assay: Growth inhibition of human UACC257 cells assessed tumor cell growth at 10^-5 M; method in brief: as §2
[30] = system: OVCAR-4; assay: Growth inhibition of human OVCAR4 cells assessed tumor cell growth at 10^-5 M; method in brief: as §1
[31] = system: BT-549; assay: Growth inhibition of human BT549 cells assessed tumor cell growth at 10^-5 M; method in brief: as §1
[32] = system: HCC 2998; assay: Growth inhibition of human HCC2998 cells assessed tumor cell growth at 10^-5 M; method in brief: as §1
[33] = system: IGROV-1; assay: Growth inhibition of human IGROV1 cells assessed tumor cell growth at 10^-5 M; method in brief: as §1
[34] = system: HL-60(TB); assay: Growth inhibition of human HL-60(TB) cells assessed tumor cell growth at 10^-5 M
Method in brief: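 HL-60(TB), part of the 60-line panel, tested at a single concentration of 10^-5 M. The read-out is percent tumor cell growth relative to untreated growth.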

[35] = system: MOLT-4; assay: Growth inhibition of human MOLT4 cells assessed tumor cell growth at 10^-5 M; method in brief: as §1
[36] = system: U-251; assay: Growth inhibition of human U251 cells assessed tumor cell growth at 10^-5 M; method in brief: as §2
[37] = system: SR; assay: Growth inhibition of human SR cells assessed tumor cell growth at 10^-5 M; method in brief: as §2
[38] = system: DU-145; assay: Growth inhibition of human DU145 cells assessed tumor cell growth at 10^-5 M; method in brief: as §1
[39] = system: UACC-62; assay: Growth inhibition of human UACC62 cells assessed tumor cell growth at 10^-5 M; method in brief: as §2
[40] = system: NCI-H23; assay: Growth inhibition of human NCI-H23 cells assessed tumor cell growth at 10^-5 M; method in brief: as §1
[41] = system: RXF 393; assay: Growth inhibition of human RXF393 cells assessed tumor cell growth at 10^-5 M; method in brief: as §1
[42] = system: SK-OV-3; assay: Growth inhibition of human SKOV3 cells assessed tumor cell growth at 10^-5 M; method in brief: as §1
[43] = system: SNB-19; assay: Growth inhibition of human SNB19 cells assessed tumor cell growth at 10^-5 M; method in brief: as §2
[44] = system: COLO 205; assay: Growth inhibition of human COLO205 cells assessed tumor cell growth at 10^-5 M; method in brief: as §1
[45] = system: EKVX; assay: Growth inhibition of human EKVX cells assessed tumor cell growth at 10^-5 M; method in brief: as §1
[46] = system: HOP-62; assay: Growth inhibition of human HOP62 cells assessed tumor cell growth at 10^-5 M; method in brief: as §1
[47] = system: NCI/ADR-RES; assay: Growth inhibition of human NCI/ADR-RES cells assessed tumor cell growth at 10^-5 M; method in brief: as §1
[48] = system: HOP-92; assay: Growth inhibition of human HOP92 cells assessed tumor cell growth at 10^-5 M; method in brief: as §1
[49] = system: SK-MEL-28; assay: Growth inhibition of human SK-MEL-28 cells assessed tumor cell growth at 10^-5 M; method in brief: as §1
[50] = system: NCI-H226; assay: Growth inhibition of human NCI-H226 cells assessed tumor cell growth at 10^-5 M; method in brief: as §1
[51] = system: MDA-MB-468; assay: Growth inhibition of human MDA-MB-468 cells assessed tumor cell growth at 10^-5 M; method in brief: as §1
[52] = system: SK-MEL-2; assay: Growth inhibition of human SK-MEL-2 cells assessed tumor cell growth at 10^-5 M; method in brief: as §1
[53] = system: A549; assay: Growth inhibition of human A549 cells assessed tumor cell growth at 10^-5 M; method in brief: as §1
[54] = system: NCI-H460; assay: Growth inhibition of human NCI-H460 cells assessed tumor cell growth at 10^-5 M; method in brief: as §1
[55] = system: NCI-H522; assay: Growth inhibition of human NCI-H522 cells assessed tumor cell growth at 10^-5 M; method in brief: as §1
[56] = Growth inhibition of human […] cells assessed tumor cell growth at 10^-5 M; method in brief: as §1
[57] = system: OVCAR-5; assay: Growth inhibition of human OVCAR5 cells assessed tumor cell growth at 10^-5 M; method in brief: as §1
[58] = system: SN12C; assay: Growth inhibition of human SN12C cells assessed tumor cell growth at 10^-5 M; method in brief: as §1
[59] = system: HT-29; assay: Growth inhibition of human HT-29 cells assessed tumor cell growth at 10^-5 M; method in brief: as §1
[60] = system: SF-268; assay: Growth inhibition of human SF268 cells assessed tumor cell growth at 10^-5 M; method in brief: as §1

Compound `Cc1ccc(S(=O)(=O)n2cc(/C=C3\C(=O)N(c4c(Cl)cccc4Cl)c4ccccc43)c3ccccc32)cc1` has an Activity [1] of 104.5%, an Activity [2] of 63.9% and an Activity [3] of 76%. The Activity [4] was 88.7%, the Activity [5] was 101% and the Activity [6] was 102.9%. For the same compound, the Activity [7] was 84.6%, the Activity [8] was 96.7% and the Activity [9] was 74.3%. It also gave an Activity [10] of 89.9%, an Activity [11] of 44% and an Activity [12] of 89.7%. The Activity [13] was 92.1%, the Activity [14] was 89.3% and the Activity [15] was 86.5%. For the same compound, the Activity [16] was 99.4%, the Activity [17] was 89.8% and the Activity [18] was 79.5%. For the same compound, the Activity [19] was 102.3%, the Activity [20] was 87% and the Activity [21] was 97.6%. For the same compound, the Activity [22] was 94.9%, the Activity [23] was 73.4% and the Activity [24] was 95.6%. For the same compound, the Activity [25] was 99.2%, the Activity [26] was 64.5% and the Activity [27] was 100.8%. For the same compound, the Activity [28] was 75.8%, the Activity [29] was 106.8% and the Activity [30] was 73.8%. For the same compound, the Activity [31] was 94.2%, the Activity [32] was 86.7% and the Activity [33] was 83.8%. It also gave an Activity [34] of 79.6%, an Activity [35] of 89.6% and an Activity [36] of 98.2%. The Activity [37] was 87.4%, the Activity [38] was 102.5% and the Activity [39] was 78.2%. It also gave an Activity [40] of 76.6%, an Activity [41] of 121.2% and an Activity [42] of 98.7%. It also gave an Activity [43] of 105.9%, an Activity [44] of 100.1% and an Activity [45] of 89.5%. It also gave an Activity [46] of 83.2%, an Activity [47] of 88.2% and an Activity [48] of 33.5%. The Activity [49] was 95.8%, the Activity [50] was 95.2% and the Activity [51] was 84%. It also gave an Activity [52] of 94.5%, an Activity [53] of 103.8% and an Activity [54] of 102.8%. The Activity [55] was 91.5%, the Activity [56] was 77.8% and the Activity [57] was 84.2%. The Activity [58] was 87.4%, the Activity [59] was 89.3% and the Activity [60] was 86.4%.
`O=C1/C(=C\c2cn(C(=O)c3ccccc3)c3ccccc23)c2ccccc2N1c1c(Cl)cccc1Cl` showed an Activity [1] of 66.3%, an Activity [2] of 76.9% and an Activity [3] of 104.2%. For the same compound, the Activity [4] was 92.4%, the Activity [5] was 107.1% and the Activity [6] was 104%. The Activity [7] was 95.7%, the Activity [8] was 113.1% and the Activity [9] was 82.2%. The Activity [10] was 104.6%, the Activity [11] was 102.8% and the Activity [12] was 97.6%. The Activity [13] was 90.7%, the Activity [14] was 103.3% and the Activity [15] was 114.6%. For the same compound, the Activity [16] was 111.9%, the Activity [17] was 97.6% and the Activity [18] was 86.4%. The Activity [19] was 118.8%, the Activity [20] was 94% and the Activity [21] was 111.3%. It also gave an Activity [22] of 116.1%, an Activity [23] of 107.3% and an Activity [24] of 111.2%. It also gave an Activity [25] of 115.5%, an Activity [26] of 71.8% and an Activity [27] of 126.6%. The Activity [28] was 106%, the Activity [29] was 123.3% and the Activity [30] was 99.5%. The Activity [31] was 106.5%, the Activity [32] was 101.6% and the Activity [33] was 99.2%. It also gave an Activity [34] of 102.5%, an Activity [35] of 89.6% and an Activity [36] of 88.4%. It also gave an Activity [37] of 99.5%, an Activity [38] of 119.5% and an Activity [39] of 95.4%. For the same compound, the Activity [40] was 97.2%, the Activity [41] was 150.7% and the Activity [42] was 111.6%. It also gave an Activity [44] of 122.5%, an Activity [45] of 97.7% and an Activity [46] of 94.2%. For the same compound, the Activity [47] was 99.7%, the Activity [48] was 79.8% and the Activity [49] was 113.4%. For the same compound, the Activity [50] was 94.8%, the Activity [51] was 97.7% and the Activity [52] was 102.9%. For the same compound, the Activity [53] was 110%, the Activity [54] was 111.1% and the Activity [55] was 90.9%. The Activity [56] was 100.6%, the Activity [57] was 94.2% and the Activity [58] was 89.5%. The Activity [59] was 103.4% and the Activity [60] was 99.9%.
